In ChEMBL document CHEMBL1649436, “Antiviral activity of MK-4965, a novel nonnucleoside reverse transcriptase inhibitor” (Antimicrob Agents Chemother, 2009):

Assays:
[1] = Cytotoxicity against stationary-phase human monocyte after 24 to 72 hrs by alamar blue assay; type: cell-based
Procedure, shortened: (§1)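 Cytotoxicity measured with Alamar blue after incubation at 37°C in 5% CO2 for 24, 48 or 72 h, in stationary and activated primary cells (CD4 cells, monocytes, PBMC, macrophages) and proliferating lines (MT4, SupT1, HL60).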

[2] = test system: Human immunodeficiency virus 1; assay: Antiviral activity against HIV1 isolate R8 harboring reverse transcriptase K103N and Y181C mutant infected in human MT4 cells assessed as inhibition of viral replication after 72 hrs in presence of 10% FBS; type: functional; details: Human immunodeficiency virus 1, isolate R8, MT4, 72 h
Procedure, shortened: (§2)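 Multiple-cycle assay: MT-4 cells (2.5 × 10^5) infected with R8-based virus at low MOI, no inhibitor, 24 h at 37°C, 5% CO2; washed, reseeded at 5 × 10^4 cells in RPMI 1640 with 10% FBS or 50% type AB human serum; threefold serial dilutions from 833 nM to 0.32 nM; 72 h; p24 in medium by AlphaScreen; EC95 = lowest concentration giving ≥95% p24 reduction versus untreated.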

[3] = test system: PBMC; assay: Cytotoxicity against activated human PBMC after 24 to 72 hrs by alamar blue assay; type: cell-based; procedure, shortened: as §1
[4] = test system: MT4; assay: Cytotoxicity against human MT4 cells after 24 to 72 hrs by alamar blue assay; type: cell-based; procedure, shortened: as §1
[5] = Cytotoxicity against activated human CD4+ T cells after 24 to 72 hrs by alamar blue assay; type: cell-based; details: T-cell; procedure, shortened: as §1
[6] = test system: Human immunodeficiency virus 1; assay: Antiviral activity against HIV1 clade G harboring mutant reverse transcriptase relative to HIV1 CNDO with wild type reverse transcriptase; type: functional
[7] = test system: Human immunodeficiency virus 1; assay: Antiviral activity against HIV1 isolate R8 harboring reverse transcriptase Y188L mutant relative to drug-sensitive HIV1 CNDO; type: functional
Procedure, shortened: (§3)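 Single-cycle PhenoScreen assay run by Monogram Biosciences, using viruses carrying RT sequences from clinical isolates, subtypes/CRFs or PI/NRTI-resistant clade B viruses; nine serial drug concentrations; activity expressed relative to drug-sensitive reference strain CNDO (protease and RT from NL4-3), with multidrug-resistant MDRC4 as assay-performance control.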

[8] = test system: Human immunodeficiency virus 1; assay: Selectivity ratio of IC50 for HIV1 isolate R8 reverse transcriptase Y181C mutant to IC50 for HIV1 isolate R8 reverse transcriptase
[9] = test system: Human immunodeficiency virus 1; assay: Antiviral activity against HIV1 isolate R8 harboring reverse transcriptase Y181C mutant infected in human MT4 cells assessed as inhibition of viral replication after 72 hrs in presence of 10% FBS; type: functional; details: Human immunodeficiency virus 1, isolate R8, MT4, 72 h; procedure, shortened: as §2
[10] = test system: Human immunodeficiency virus 1; assay: Antiviral activity against NRTI-, PI-resistant HIV1 harboring mutant reverse transcriptase relative to HIV1 CNDO with wild type reverse transcriptase; type: functional; procedure, shortened: as §3
[11] = Cytotoxicity against activated human macrophage after 24 to 72 hrs by alamar blue assay; type: cell-based; procedure, shortened: as §1
[12] = test system: Human immunodeficiency virus 1; assay: Selectivity ratio of IC50 for HIV1 isolate R8 reverse transcriptase K103N mutant to IC50 for HIV1 isolate R8 reverse transcriptase
[13] = test system: Human immunodeficiency virus 1; assay: Antiviral activity against HIV1 isolate R8 harboring reverse transcriptase L100I mutant relative to drug-sensitive HIV1 CNDO; type: functional; procedure, shortened: as §3
[14] = test system: Human immunodeficiency virus 1; assay: Ratio of EC95 for HIV1 isolate R8 harboring reverse transcriptase Y181C mutant in presence of 50% human serum to EC95 for HIV1 isolate R8 harboring wild type reverse transcriptase in presence of 50% human serum; type: functional
Procedure, shortened: (§4)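 Ratios of EC95 values from the MT-4 multiple-cycle assay: R8 variants infected 24 h at low MOI, then reseeded in RPMI 1640 with 10% FBS or 50% type AB human serum with threefold dilutions (833–0.32 nM) for 72 h; p24 by AlphaScreen; EC95 = lowest concentration cutting p24 ≥95% versus untreated controls.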

[15] = test system: Human immunodeficiency virus 1; assay: Antiviral activity against HIV1 CRF02_AG harboring mutant reverse transcriptase relative to HIV1 CNDO with wild type reverse transcriptase; type: functional; procedure, shortened: as §3
[16] = test system: Human immunodeficiency virus 1; assay: Antiviral activity against HIV1 isolate R8 harboring reverse transcriptase V106A, G190A and F227L mutant relative to drug-sensitive HIV1 CNDO; type: functional; procedure, shortened: as §3
[17] = Cytotoxicity against stationary-phase human macrophage after 24 to 72 hrs by alamar blue assay; type: cell-based; procedure, shortened: as §1
[18] = Cytotoxicity against stationary-phase human CD4+ T cells after 24 to 72 hrs by alamar blue assay; type: cell-based; details: T-cell; procedure, shortened: as §1
[19] = test system: Human immunodeficiency virus 1; assay: Ratio of EC95 for HIV1 isolate R8 harboring reverse transcriptase K103N and Y181C mutant in presence of 50% human serum to EC95 for HIV1 isolate R8 harboring wild type reverse transcriptase in presence of 50% human serum; type: functional; procedure, shortened: as §4
[20] = test system: Human immunodeficiency virus 1; assay: Antiviral activity against HIV1 isolate R8 harboring wild type reverse transcriptase infected in human MT4 cells assessed as inhibition of viral replication after 72 hrs in presence of 50% human serum; type: functional; details: Human immunodeficiency virus 1, isolate R8, MT4, 72 h; procedure, shortened: as §2
[21] = test system: Human immunodeficiency virus 1; assay: Antiviral activity against HIV1 isolate R8 harboring wild type reverse transcriptase infected in human MT4 cells assessed as inhibition of viral replication after 72 hrs in presence of 10% FBS; type: functional; details: Human immunodeficiency virus 1, isolate R8, MT4, 72 h; procedure, shortened: as §2
[22] = test system: Human immunodeficiency virus 1; assay: Antiviral activity against HIV1 clade F1 harboring mutant reverse transcriptase relative to HIV1 CNDO with wild type reverse transcriptase; type: functional
[23] = test system: Human immunodeficiency virus 1; assay: Antiviral activity against HIV1 isolate R8 harboring reverse transcriptase K103N mutant infected in human MT4 cells assessed as inhibition of viral replication after 72 hrs in presence of 10% FBS; type: functional; details: Human immunodeficiency virus 1, isolate R8, MT4, 72 h; procedure, shortened: as §2
[24] = test system: Human immunodeficiency virus 1; assay: Antiviral activity against HIV1 clade A harboring mutant reverse transcriptase relative to HIV1 CNDO with wild type reverse transcriptase; type: functional
[25] = test system: Human immunodeficiency virus 1; assay: Antiviral activity against PI-resistant HIV1 harboring mutant reverse transcriptase relative to HIV1 CNDO with wild type reverse transcriptase; type: functional; procedure, shortened: as §3
[26] = test system: Human immunodeficiency virus 1; assay: Ratio of EC95 for HIV1 isolate R8 harboring reverse transcriptase K103N and Y181C mutant in presence of 50% human serum to EC95 for HIV1 isolate R8 harboring reverse transcriptase K103N and Y181C mutant in presence of 10% FBS; type: functional; procedure, shortened: as §4
[27] = test system: Human immunodeficiency virus 1; assay: Antiviral activity against HIV1 clade H harboring mutant reverse transcriptase relative to HIV1 CNDO with wild type reverse transcriptase; type: functional
[28] = test system: Human immunodeficiency virus 1; assay: Antiviral activity against HIV1 clade D harboring mutant reverse transcriptase relative to HIV1 CNDO with wild type reverse transcriptase; type: functional
[29] = test system: Human immunodeficiency virus 1; assay: Antiviral activity against HIV1 isolate R8 harboring reverse transcriptase Y181C mutant infected in human MT4 cells assessed as inhibition of viral replication after 72 hrs in presence of 50% human serum; type: functional; details: Human immunodeficiency virus 1, isolate R8, MT4, 72 h; procedure, shortened: as §2
[30] = test system: Human immunodeficiency virus 1; assay: Antiviral activity against HIV1 CRF17_BF harboring mutant reverse transcriptase relative to HIV1 CNDO with wild type reverse transcriptase; type: functional; procedure, shortened: as §3
[31] = test system: PBMC; assay: Cytotoxicity against stationary-phase human PBMC after 24 to 72 hrs by alamar blue assay; type: cell-based; procedure, shortened: as §1
[32] = Cytotoxicity against activated human monocyte after 24 to 72 hrs by alamar blue assay; type: cell-based; procedure, shortened: as §1
[33] = test system: Human immunodeficiency virus 1; assay: Antiviral activity against HIV1 CRF01_AE harboring mutant reverse transcriptase relative to HIV1 CNDO with wild type reverse transcriptase; type: functional; procedure, shortened: as §3
[34] = test system: Human immunodeficiency virus 1; assay: Antiviral activity against HIV1 clade B harboring mutant reverse transcriptase relative to HIV1 CNDO with wild type reverse transcriptase; type: functional
[35] = test system: Human immunodeficiency virus 1; assay: Ratio of EC95 for HIV1 isolate R8 harboring wild type reverse transcriptase in presence of 50% human serum to EC95 for HIV1 isolate R8 harboring wild type reverse transcriptase in presence of 10% FBS; type: functional; procedure, shortened: as §4
[36] = test system: Plasma; assay: Plasma protein binding in HIV1 infected patient; type: ADME, cell-free; details: human
[37] = test system: Human immunodeficiency virus 1; assay: Antiviral activity against HIV1 clade C harboring mutant reverse transcriptase relative to HIV1 CNDO with wild type reverse transcriptase; type: functional
[38] = test system: Human immunodeficiency virus 1; assay: Antiviral activity against HIV1 isolate R8 harboring reverse transcriptase K103N and G190A mutant relative to drug-sensitive HIV1 CNDO; type: functional; procedure, shortened: as §3
[39] = Cytotoxicity against human SupT1 cells after 24 to 72 hrs by alamar blue assay; type: cell-based; details: SUP-T1; procedure, shortened: as §1
[40] = test system: Human immunodeficiency virus 1; assay: Ratio of EC95 for HIV1 isolate R8 harboring reverse transcriptase K103N mutant in presence of 50% human serum to EC95 for HIV1 isolate R8 harboring wild type reverse transcriptase in presence of 50% human serum; type: functional; procedure, shortened: as §4
[41] = test system: Human immunodeficiency virus 1; assay: Ratio of EC95 for HIV1 isolate R8 harboring reverse transcriptase K103N mutant in presence of 50% human serum to EC95 for HIV1 isolate R8 harboring reverse transcriptase K103N mutant in presence of 10% FBS; type: functional; procedure, shortened: as §4
[42] = test system: HL-60; assay: Cytotoxicity against human HL60 cells after 24 to 72 hrs by alamar blue assay; type: cell-based; procedure, shortened: as §1
[43] = test system: Human immunodeficiency virus 1; assay: Antiviral activity against HIV1 isolate R8 harboring reverse transcriptase K103N and Y181C mutant infected in human MT4 cells assessed as inhibition of viral replication after 72 hrs in presence of 50% human serum; type: functional; details: Human immunodeficiency virus 1, isolate R8, MT4, 72 h; procedure, shortened: as §2
[44] = test system: Human immunodeficiency virus 1; assay: Ratio of EC95 for HIV1 isolate R8 harboring reverse transcriptase Y181C mutant in presence of 50% human serum to EC95 for HIV1 isolate R8 harboring reverse transcriptase Y181C mutant in presence of 10% FBS; type: functional; procedure, shortened: as §4
[45] = test system: Human immunodeficiency virus 1; assay: Antiviral activity against HIV1 isolate R8 harboring reverse transcriptase K103N mutant infected in human MT4 cells assessed as inhibition of viral replication after 72 hrs in presence of 50% human serum; type: functional; details: Human immunodeficiency virus 1, isolate R8, MT4, 72 h; procedure, shortened: as §2
[46] = test system: Human immunodeficiency virus 1; assay: Antiviral activity against NRTI-resistant HIV1 harboring mutant reverse transcriptase relative to HIV1 CNDO with wild type reverse transcriptase; type: functional; procedure, shortened: as §3

Question: What does the source list for `N#Cc1cc(Cl)cc(Oc2cc(OCc3n[nH]c4nc(N)ccc34)ccc2Cl)c1`?
Answer: EC50 [1]: > 3000 nM; EC95 [2]: 128 nM; EC50 [3]: > 3000 nM; EC50 [4]: > 3000 nM; EC50 [5]: > 3000 nM; fold change (FC) [6]: 0.58; fold change (FC) [7]: > 100; fold change (FC) [8]: 2; EC95 [9]: 30 nM; fold change (FC) [10]: 0.18; EC50 [11]: > 3000 nM; fold change (FC) [12]: 2; fold change (FC) [13]: 0.9; fold change (FC) [14]: 6; fold change (FC) [15]: 0.92; fold change (FC) [16]: > 100; EC50 [17]: > 3000 nM; EC50 [18]: > 3000 nM; fold change (FC) [19]: 15; EC95 [20]: 29 nM; EC95 [21]: 4.4 nM; fold change (FC) [22]: 0.72; EC95 [23]: 13 nM; fold change (FC) [24]: 0.73; fold change (FC) [25]: 0.84; fold change (FC) [26]: 4; fold change (FC) [27]: 0.22; fold change (FC) [28]: 0.56; EC95 [29]: 184 nM; fold change (FC) [30]: 1.15; EC50 [31]: > 3000 nM; EC50 [32]: > 3000 nM; fold change (FC) [33]: 0.9; fold change (FC) [34]: 1.25; fold change (FC) [35]: 4; Activity [36]: 96.5%; fold change (FC) [37]: 1.07; fold change (FC) [38]: 5; EC50 [39]: > 3000 nM; fold change (FC) [40]: 2; fold change (FC) [41]: 4; EC50 [42]: > 3000 nM; EC95 [43]: 447 nM; fold change (FC) [44]: 4; EC95 [45]: 58 nM; fold change (FC) [46]: 0.3
